Reference: ChEMBL document CHEMBL1141227, “Rhodamine-labeled 2beta-carbomethoxy-3beta-(3,4-dichlorophenyl)tropane analogues as high-affinity fluorescent probes for the dopamine transporter” (J Med Chem, 2005)

Assays:
Assay type in all cases: cell-based, COS-7
[1] = target: Sodium-dependent serotonin transporter (Homo sapiens, UniProt P31645); experiment: Displacement of [3H]5HT from human SERT expressed in COS7 cells
Outline: (§1)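 Ki derived from inhibition of radiolabelled substrate uptake into COS-7 cells transiently expressing hDAT or hNET ([3H]dopamine) or hSERT ([3H]5-HT). […] Three to six experiments in triplicate, mean with SE interval.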

[2] = target: T1, Sodium-dependent dopamine transporter (Homo sapiens, UniProt Q01959); experiment: Displacement of [3H]dopamine from human DAT expressed in COS7 cells; outline: as §1
[3] = target: Sodium-dependent noradrenaline transporter (Homo sapiens, UniProt P23975); experiment: Displacement of [3H]dopamine from human NET expressed in COS7 cells; outline: as §1
[4] = target: T1, Sodium-dependent dopamine transporter; experiment: Displacement of [3H]CFT from human DAT expressed in COS7 cells
Outline: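 Competition binding on intact COS-7 cells transiently expressing hDAT, with [3H]CFT (2β-carbomethoxy-3β-(4-fluorophenyl)tropane) as radioligand. Ki from nonlinear regression, using a KD for [3H]CFT determined in parallel. Mean of two to three experiments in triplicate, with SE interval.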

T1 sequence (Q01959 whole entry): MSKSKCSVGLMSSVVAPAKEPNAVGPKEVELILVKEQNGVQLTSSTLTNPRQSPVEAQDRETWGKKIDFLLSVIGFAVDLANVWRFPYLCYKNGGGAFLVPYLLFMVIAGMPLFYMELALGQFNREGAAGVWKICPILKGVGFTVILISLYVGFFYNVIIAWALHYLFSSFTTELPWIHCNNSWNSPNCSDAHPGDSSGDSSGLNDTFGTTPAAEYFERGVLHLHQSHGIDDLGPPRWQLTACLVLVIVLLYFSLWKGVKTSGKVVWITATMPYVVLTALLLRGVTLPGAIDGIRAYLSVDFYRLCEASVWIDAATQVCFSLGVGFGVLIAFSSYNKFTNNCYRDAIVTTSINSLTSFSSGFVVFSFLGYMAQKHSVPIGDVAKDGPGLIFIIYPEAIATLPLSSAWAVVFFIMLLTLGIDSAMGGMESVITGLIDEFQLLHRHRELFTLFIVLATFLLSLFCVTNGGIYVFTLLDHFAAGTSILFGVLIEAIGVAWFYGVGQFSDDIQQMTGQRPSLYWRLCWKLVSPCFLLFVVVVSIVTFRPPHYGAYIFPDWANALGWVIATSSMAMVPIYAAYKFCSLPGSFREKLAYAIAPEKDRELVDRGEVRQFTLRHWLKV
Sodium-dependent serotonin transporter, sequence (P31645 whole entry): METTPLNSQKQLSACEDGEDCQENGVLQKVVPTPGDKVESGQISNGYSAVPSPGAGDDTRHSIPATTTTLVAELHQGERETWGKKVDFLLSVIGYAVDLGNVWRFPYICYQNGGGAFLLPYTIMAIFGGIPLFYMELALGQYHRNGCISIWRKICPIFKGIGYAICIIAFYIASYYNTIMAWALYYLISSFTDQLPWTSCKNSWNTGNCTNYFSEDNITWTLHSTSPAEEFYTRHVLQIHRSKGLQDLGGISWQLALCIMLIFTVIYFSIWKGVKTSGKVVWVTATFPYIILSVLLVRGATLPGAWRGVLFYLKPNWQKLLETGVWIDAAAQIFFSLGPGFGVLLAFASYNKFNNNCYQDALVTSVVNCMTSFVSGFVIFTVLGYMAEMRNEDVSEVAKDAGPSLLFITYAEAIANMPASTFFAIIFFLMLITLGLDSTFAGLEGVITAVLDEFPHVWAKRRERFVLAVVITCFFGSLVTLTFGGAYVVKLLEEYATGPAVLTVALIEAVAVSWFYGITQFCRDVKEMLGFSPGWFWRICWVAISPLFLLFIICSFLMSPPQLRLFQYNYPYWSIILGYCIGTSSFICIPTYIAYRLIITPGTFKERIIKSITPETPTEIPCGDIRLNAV
Sodium-dependent noradrenaline transporter, sequence (P23975 whole entry): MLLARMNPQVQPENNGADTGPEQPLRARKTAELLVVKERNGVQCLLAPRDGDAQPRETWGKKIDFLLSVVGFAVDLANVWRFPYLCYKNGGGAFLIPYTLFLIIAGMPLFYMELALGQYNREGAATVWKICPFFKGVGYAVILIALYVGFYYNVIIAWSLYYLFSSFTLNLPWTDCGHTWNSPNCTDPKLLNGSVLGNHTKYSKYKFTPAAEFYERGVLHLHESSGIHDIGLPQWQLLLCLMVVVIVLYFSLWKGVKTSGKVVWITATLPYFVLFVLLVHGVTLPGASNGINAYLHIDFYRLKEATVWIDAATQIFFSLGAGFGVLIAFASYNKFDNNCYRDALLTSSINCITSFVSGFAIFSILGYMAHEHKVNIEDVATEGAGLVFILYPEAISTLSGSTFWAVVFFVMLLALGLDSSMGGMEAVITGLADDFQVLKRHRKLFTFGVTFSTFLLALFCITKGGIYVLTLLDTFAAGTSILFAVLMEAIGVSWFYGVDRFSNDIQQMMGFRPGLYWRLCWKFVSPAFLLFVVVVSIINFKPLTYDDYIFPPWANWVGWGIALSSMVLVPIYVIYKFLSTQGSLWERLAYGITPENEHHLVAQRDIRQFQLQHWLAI

CCN(CC)c1ccc2c(-c3ccc(S(=O)(=O)NCCCCCC(=O)NCCOC(=O)[C@@H]4C5CCC(C[C@@H]4c4ccc(Cl)c(Cl)c4)N5C)cc3S(=O)(=O)[O-])c3ccc(=[N+](CC)CC)cc-3oc2c1 (some centres undefined)
Ki [1]: 1490 nM | Ki [2]: 72 nM | Ki [3]: 177 nM | Ki [4]: 27 nM

CCN(CC)c1ccc2c(-c3ccc(S(=O)(=O)NC[C@H]4CC[C@H](C(=O)NCCN5C6CCC5[C@@H](C(=O)OC)[C@@H](c5ccc(Cl)c(Cl)c5)C6)CC4)cc3S(=O)(=O)[O-])c3ccc(=[N+](CC)CC)cc-3oc2c1 (some centres undefined)
Ki [1]: 705 nM | Ki [2]: 436 nM | Ki [3]: 627 nM

CCN(CC)c1ccc2c(-c3ccc(S(=O)(=O)NCCCCCC(=O)NCCN4C5CCC4[C@@H](C(=O)OC)[C@@H](c4ccc(Cl)c(Cl)c4)C5)cc3S(=O)(=O)[O-])c3ccc(=[N+](CC)CC)cc-3oc2c1 (some centres undefined)
Ki [1]: 392 nM | Ki [2]: 62 nM | Ki [3]: 194 nM | Ki [4]: 18 nM

COC(=O)[C@@H]1C2CCC(C[C@@H]1c1ccc(Cl)c(Cl)c1)N2C (some centres undefined)
Ki [1]: 12 nM | Ki [2]: 2.3 nM | Ki [3]: 5 nM | Ki [4]: 0.2 nM

COC(=O)[C@@H]1C2CCC(C[C@@H]1c1ccc(Cl)c(Cl)c1)N2CCNC(=O)CCCN1CCCc2cc3c(cc21)C(C)(C)C1=CC(=[N+](C)C)C=CC1=C3 (some centres undefined)
Ki [1]: 227 nM | Ki [2]: 250 nM | Ki [3]: 308 nM | Ki [4]: 50 nM
